PolyA inhibitor: inhibitors of polyadenylation in S. cerevisiae | S. cerevisiae SKY197-pL101 polyadenylation reporter, beta-gal luminescence; efflux-impaired pdr1/pdr3 knockout yeast; score 100 = 6 SD above DMSO | activity score, % at 12 µM | actives 0.02% (n = 300,000) | AID 1875;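 active = lowest replicate activity score at least 50, where 100 means six control SD above control mean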;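 note: yeast exposed to compound for 9 h at 30 °C; higher score means more reporter readthrough which indicates perturbed polyadenylation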
GSK3B inh: blocks human GSK3beta kinase activity | GST-GSK3beta kinase, ADP-Glo luminescence, 60 min; active compounds read low | activity score (negative = inhibition), % at 10 µM | actives 0.038% (n = 300,000) | AID 2097;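 active = more than half of replicate wells score below -50%, meaning over 50% inhibition versus plate controls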;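 note: 0% = median DMSO wells and -100% = median GW8510 positive control wells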
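test system = GST-tagged human GSK3beta kinase, cell-free | reagent = 25 µM ATP with peptide substrate | dosing = one dose of 10 µM per compound | schedule = 60 min reaction, RT | detection = luminescent ADP-Glo measurement of ADP formed | control set = DMSO neutral wells and GW8510 at 20 µM as positive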
Efflux pump mplx: inhibitors of Candida antifungal efflux pumps expressed in yeast; AID 485275; inhibition, % at 10 µM; S. cerevisiae Candida pump triplex, Nile Red efflux; actives 0.44% (n = 330,000);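 active = plate passing quality check with inhibition over a set limit, or well fluorescence over plate mean plus 4 SD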;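 note: Nile Red retained in pooled yeast measured as flow cytometry median fluorescence; 0% = buffer negative control and 100% = Enniatin B positive control; higher means more Nile Red kept so more efflux inhibition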
STK33 kinase inh: human STK33 kinase inhibition. purified STK33, MBP phosphorylation, ADP-Glo luminescence. inhibition, % at 10 µM. actives 0.073% (n = 320,000). AID 2661;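 active = inhibition at or above 25%, using the most active replicate where run in duplicate; inactive = inhibition below 25%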
GSK3A inh: blocks human GSK-3 alpha kinase; actives 0.1% (n = 320,000); ADP-Glo luminescence, 60 min; inhibition, % at 10 µM;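 active = more than half of replicates show inhibition above 20%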;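 note: GST-tagged GSK-3 alpha with peptide substrate and 25 µM ATP; 0% = DMSO neutral wells and 100% = GW8510 positive control wells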
Target sequence (P49840 whole entry, looked up): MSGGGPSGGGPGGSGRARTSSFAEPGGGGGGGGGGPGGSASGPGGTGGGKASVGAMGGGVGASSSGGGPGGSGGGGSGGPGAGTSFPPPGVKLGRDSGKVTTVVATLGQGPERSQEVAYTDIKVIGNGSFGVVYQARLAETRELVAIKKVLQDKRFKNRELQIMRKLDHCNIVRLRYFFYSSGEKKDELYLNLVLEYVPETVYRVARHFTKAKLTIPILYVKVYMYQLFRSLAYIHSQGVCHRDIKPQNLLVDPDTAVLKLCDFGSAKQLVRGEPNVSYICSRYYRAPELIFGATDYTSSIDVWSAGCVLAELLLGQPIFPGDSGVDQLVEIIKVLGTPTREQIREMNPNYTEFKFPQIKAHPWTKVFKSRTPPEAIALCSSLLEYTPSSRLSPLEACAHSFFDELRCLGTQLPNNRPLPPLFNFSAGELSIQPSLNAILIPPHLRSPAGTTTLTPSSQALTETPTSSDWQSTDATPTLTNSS
Cmpd fluor yeast: flagged as fluorescent in efflux inhibitor counter-screen; shares compounds with Efflux pump mplx; S. cerevisiae AD/pABC3, compound fluorescence, flow cytometry; fluorescence ratio to DMSO, % at 10 µM; actives 4% (n = 1,700);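 active = fluorescence ratio to DMSO above its plate's cutoff, the plate mean ratio plus 5 SD, cut at about 210% in these data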;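 note: unstained yeast with no Nile Red so the signal is compound autofluorescence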
Mdr1 pump inh: inhibitors of Candida albicans Mdr1 efflux pump. shares compounds with Efflux pump mplx. S. cerevisiae AD/CaMDR1, Nile Red efflux, flow cytometry. inhibition, % at 10 µM. actives 1% (n = 1,700). AID 588518; in the data active = inhibition above about 26%;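 note: 0% = DMSO vehicle and 100% = reference inhibitor; higher means more Nile Red retained so more efflux inhibition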
Cdr2 pump inh: blocks the Candida albicans Cdr2 efflux pump in yeast; shares compounds with Efflux pump mplx; S. cerevisiae AD/CaCDR2, Nile Red retention, flow cytometry; Nile Red retention ratio vs DMSO, % at 10 µM; actives 4% (n = 1,700); AID 588520; in the data active = Nile Red retention ratio vs DMSO above about 190%;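 note: higher ratio means more blocking of Cdr2 efflux of the dye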
Cdr1 pump inh: inhibitors of Candida albicans Cdr1 efflux pump; shares compounds with Efflux pump mplx; S. cerevisiae AD/CaCDR1, Nile Red efflux, flow cytometry; inhibition, % at 10 µM; actives 1% (n = 1,700); AID 588522;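 active = inhibition above the screen-wide mean plus twice its standard deviation, cut at about 32% in these data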
An asterisk follows results filed as active; nt = no result shown. Rows were chosen to be rich in hits. Some 0.6% of all compounds tested hit in one or more screens of this group.

SMILES	PolyA inhibitor	GSK3B inh	Efflux pump mplx	STK33 kinase inh	GSK3A inh	Cmpd fluor yeast	Mdr1 pump inh	Cdr2 pump inh	Cdr1 pump inh
Cc1cc2ccccc2n1CCNC(=O)c1ccc(Br)o1	-18	3	1.3*	0	1	100	0	94	0
O=C(CN1C(=O)CC(c2ccco2)Sc2ccccc21)Nc1ccccc1F (stereo not drawn)	27	2	0	0	-2	nt	nt	nt	nt
COc1ccc(/C(O)=C2\C(=O)C(=O)N(CCN(C)C)C2c2cccc(OC)c2OC)cc1 (stereo not drawn)	-4	-3	6.5*	0	-1	101	0	98	0
CCOC(=O)c1c(C)[nH]c(C)c1C(=O)COC(=O)/C=C/c1ccc(Cl)cc1	22	2	8.3*	1	-1	102	0	101	0
NC(=S)N/N=C/c1cccc(/C=N/NC(N)=S)c1	-9	-1	0	0	-1	nt	nt	nt	nt
Cc1nn(C)cc1/C=N\NC(=O)c1csc2c1CCCC2	-15	1	7.4*	-1	1	109	0	106	0
CCn1cc(C(=O)NCCCN2CCCC2)c(=O)c2cc(S(=O)(=O)N3CCc4ccccc4C3)ccc21	1	-1	1.1*	0	0	100	0	102	0
Cc1cc(N2CCN(c3ccccc3)CC2)n2nnnc2n1	4	1	0	1	-2	nt	nt	nt	nt
CCOc1ccc(/C(C)=N\NC(=O)Cc2ccccc2)cc1	-11	-1	0	-2	6	nt	nt	nt	nt
c1ccc(Nc2ccc3c4c(cccc24)CC3)cc1	-32	-3	0	0	2	nt	nt	nt	nt
O=C(C1CCCO1)N1CCN(C(=S)Nc2ccc(F)cc2)CC1 (stereo not drawn)	5	0	2.5*	-2	-3	107	0	108	0
O=C(CSc1nnc(Cc2cccs2)n1Cc1ccco1)Nc1ccc(Br)cc1	11	-5	0	1	0	76	0	99	0
COc1ccc(-n2ncc3c2CC(C)(C)CC3NC(=O)c2cnc(C)cn2)cc1 (stereo not drawn)	0	0	0	-1	0	105	0	96	0
Cc1cc(C(=O)NC2CCCC(C)C2C)c2ccccc2n1 (stereo not drawn)	12	6	0	0	1	nt	nt	nt	nt
N#Cc1ccsc1NC(=O)CN1CCN(S(=O)(=O)c2ccccc2C(F)(F)F)CC1	-10	-1	0	-2	1	nt	nt	nt	nt
COc1ccc(-n2c(=O)c(CCC(=O)N3CCN(c4ccccc4O)CC3)nc3ccccc32)cc1	-1	2	0	-1	-2	nt	nt	nt	nt
O=C(CN1C(=O)CC(c2ccco2)Sc2ccccc21)NCc1ccc2c(c1)OCO2 (stereo not drawn)	0	-1	9.8*	0	1	82	0	87	0
Cc1ccc(CNC(=O)C(=O)NCC2OCCN2S(=O)(=O)c2ccc(C)cc2)cc1 (stereo not drawn)	-13	2	0	-1	-4	nt	nt	nt	nt
COc1ccccc1C(=O)C1CCCN(Cc2ccc3c(c2)OCCO3)C1 (stereo not drawn)	0	1	0	-1	-1	nt	nt	nt	nt
Cc1c(NC(=O)CSc2ncnc3ccccc23)c(=O)n(-c2ccccc2)n1C	17	1	1.0*	0	0	95	0	91	0
O=c1[nH]c2c(=O)[nH]cnc2nc1-c1ccccc1	8	1	0	0	-1	nt	nt	nt	nt
COc1ccc(C(=O)O)cc1S(=O)(=O)N(C)C	12	-1	0	0	-3	nt	nt	nt	nt
Cc1ccc([N+](=O)[O-])cc1S(=O)(=O)Nc1cccc(-c2ccc(N3CCCC3)nn2)c1	-7	4	0.4*	nt	nt	100	0	89	0
COc1ccc(C(=O)OCC(=O)NCCN2C(=O)CSC2=O)cc1	-6	1	0	0	-1	108	0	91	0
Cn1c(N2CCN(C(=O)Nc3ccc(F)cc3)CC2)nc2ccccc21	-3	-1	0	0	0	nt	nt	nt	nt
SMILES	PolyA inhibitor	GSK3B inh	Efflux pump mplx	STK33 kinase inh	GSK3A inh	Cmpd fluor yeast	Mdr1 pump inh	Cdr2 pump inh	Cdr1 pump inh
COc1cc(/C=C(\C#N)c2ccccn2)ccc1OCc1ccccc1	-18	2	0	-1	-4	nt	nt	nt	nt
CCN(CC)c1ccc(C=C2C(=O)OC(c3ccccc3)OC2=O)cc1 (stereo not drawn)	-13	0	0	1	-3	nt	nt	nt	nt
CC(OC(=O)CSc1ccc([N+](=O)[O-])cc1)C(=O)NCc1ccccc1 (stereo not drawn)	1	-3	0	0	-1	nt	nt	nt	nt
O=C(NC1CCCC1)C(c1ccncc1)N(C(=O)c1ccco1)c1ccccc1 (stereo not drawn)	5	1	0.6*	6	-3	98	0	108	0
COc1ccc(NC(=O)CN(C)C(=O)c2cn(-c3ccccc3)nc2-c2ccc(Cl)cc2)cc1	7	1	0	-1	-1	nt	nt	nt	nt
C[C@H]1CN([C@@H](C)CO)C(=O)c2cc(NC(=O)Nc3cccc4ccccc34)ccc2O[C@@H]1CN(C)Cc1ccc(-c2ccccc2)cc1	nt	nt	1.8*	1	-4	97	0	188*	0
COc1ccc(C(NC=O)c2cc(OC)c(OC)cc2Br)cc1OC (stereo not drawn)	9	1	0	2	-1	nt	nt	nt	nt
CCC(C)NC(=O)c1ccc(CN2CCc3ccccc3C2)cc1 (stereo not drawn)	13	-1	0	1	0	nt	nt	nt	nt
CN(Cc1ccccc1)C(=O)c1ccccc1Br	16	2	0	1	0	nt	nt	nt	nt
COc1cc(N2CCCC2)c(OC)cc1/C=C1/NC(=S)NC1=O	8	-2	0.5*	-1	14	289*	0	120	0
CC(=O)c1ccc2noc(-c3ccccc3)c2c1	-28	-2	0	17	20	nt	nt	nt	nt
